Laboratory results: ChEMBL document CHEMBL2401612, “Design, synthesis and characterization of peptidomimetic conjugate of BODIPY targeting HER2 protein extracellular domain” (Eur J Med Chem, 2013)
Calls of active or inactive are those of the source. No cut-off for these calls is given here.

Experiments:
SK-BR-3 [1] = test: Cellular uptake in human SKBR3 cells overexpressing HER2 at 0.4 uM after 48 hrs by lyso tracking-based confocal microscopic analysis; type: ADME, cell-based; settings: sk-br-3, 48 h
Method in brief: (§1)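 SKBR-3 cells in chamber wells given 0.4 μM BODIPY conjugate at 37 °C for 24 or 48 h, PBS-washed and fixed in ice-cold methanol at −20 °C for 5 min. Membrane tracker (5 min) or Lyso tracker (30 min) in serum-free medium added at 37 °C. Mounted slides imaged by confocal microscopy at 40X under oil with argon and HeNe lasers to assess co-localization.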

[2] = Cellular uptake in human SKBR3 cells plasma membrane overexpressing HER2 at 0.4 uM after 24 hrs by membrane tracking-based confocal microscopic analysis; type: ADME, cell-based; settings: sk-br-3, 24 h; method in brief: as §1
SK-BR-3 [3] = test: Cellular uptake in human SKBR3 cells overexpressing HER2 at 1 to 10 uM by fluorescence plate reader analysis; type: ADME, cell-based; settings: sk-br-3, 10 µM, TDE = time-dependent effect
Method in brief: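 Fluorescent BODIPY conjugate diluted in McCoy's medium to 1 and 10 μM and added to SKBR-3 cells (10,000/well, grown 24 h) at 37 °C. At 0, 12, 24, 36, 48 and 72 h, medium removed and cells washed twice with PBS. Cell-associated fluorescence read on a plate reader at 490/530 nm excitation/emission.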

[4] = biological target: Receptor tyrosine-protein kinase erbB-2 (Homo sapiens) (UniProt P04626); test: Inhibition of HER2 kinase domain phosphorylation in human BT474 cells at 0.4 uM by Western blot analysis; type: cell-based; settings: BT-474, TDE = time-dependent effect
Method in brief: (§2)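 BT-474 cells (RPMI-1640) and SKBR-3 cells (McCoy's), each with 10% FBS and insulin, plated in triplicate flasks and treated after 24 h with 0.4 μM compound or left untreated at 37 °C, 5% CO2. Lysates made with protease and phosphatase inhibitors; 40 μg protein run on 10% SDS-PAGE. Blots probed with p-HER2 antibody (1:3000, 15 h, 4 °C), detected by ECL; total HER2 blotted with an anti-ECD antibody.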

[5] = biological target: Receptor tyrosine-protein kinase erbB-2 (Homo sapiens) (UniProt P04626); test: Inhibition of HER2 kinase domain phosphorylation in human SKBR3 cells at 0.4 uM by Western blot analysis; type: cell-based; settings: SK-BR-3, TDE = time-dependent effect; method in brief: as §2
[6] = biological target: Receptor tyrosine-protein kinase erbB-2 (Homo sapiens) (UniProt P04626); test: Binding affinity to HER2 extracellular domain in human SKBR3 cells assessed as inhibition of HER3 binding at 0.8 uM after 24 hrs by confocal microscopy-based proximity ligation assay; type: cell-based; settings: SK-BR-3
Method in brief: (§3)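 SKBR-3 cells seeded at 5 × 10^4 per chamber well and grown 24 h at 37 °C, then treated 24 h. Cells fixed in ice-cold methanol at −20 °C and blocked in 5% BSA 1 h. Primary antibodies anti-HER2 (rabbit) and anti-HER3 (mouse), each 1:400, applied overnight at 4 °C. Duolink PLA probes, ligation and amplification at 37 °C, then confocal imaging of red heterodimer spots.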

[7] = biological target: Receptor tyrosine-protein kinase erbB-2 (Homo sapiens) (UniProt P04626); test: Inhibition of HER2 kinase domain phosphorylation in human SKBR3 cells at 0.4 uM after 18 hrs by Western blot analysis; type: cell-based; settings: SK-BR-3; method in brief: as §2
[8] = biological target: Receptor tyrosine-protein kinase erbB-2 (Homo sapiens) (UniProt P04626); test: Binding affinity to HER2 extracellular domain in human SKBR3 cells assessed as inhibition of EGFR binding; type: cell-based; settings: SK-BR-3
[9] = biological target: Receptor tyrosine-protein kinase erbB-2 (Homo sapiens) (UniProt P04626); test: Inhibition of HER2 kinase domain phosphorylation in human BT474 cells at 0.4 uM after 18 hrs by Western blot analysis; type: cell-based; settings: BT-474; method in brief: as §2
[10] = biological target: Receptor tyrosine-protein kinase erbB-2 (Homo sapiens) (UniProt P04626); test: Binding affinity to HER2 extracellular domain in human SKBR3 cells assessed as inhibition of HER3 binding at 0.5 uM after 24 hrs by confocal microscopy-based proximity ligation assay; type: cell-based; settings: SK-BR-3; method in brief: as §3

Chain of Receptor tyrosine-protein kinase erbB-2 (Homo sapiens) (P04626 whole entry, the tested form may be a part): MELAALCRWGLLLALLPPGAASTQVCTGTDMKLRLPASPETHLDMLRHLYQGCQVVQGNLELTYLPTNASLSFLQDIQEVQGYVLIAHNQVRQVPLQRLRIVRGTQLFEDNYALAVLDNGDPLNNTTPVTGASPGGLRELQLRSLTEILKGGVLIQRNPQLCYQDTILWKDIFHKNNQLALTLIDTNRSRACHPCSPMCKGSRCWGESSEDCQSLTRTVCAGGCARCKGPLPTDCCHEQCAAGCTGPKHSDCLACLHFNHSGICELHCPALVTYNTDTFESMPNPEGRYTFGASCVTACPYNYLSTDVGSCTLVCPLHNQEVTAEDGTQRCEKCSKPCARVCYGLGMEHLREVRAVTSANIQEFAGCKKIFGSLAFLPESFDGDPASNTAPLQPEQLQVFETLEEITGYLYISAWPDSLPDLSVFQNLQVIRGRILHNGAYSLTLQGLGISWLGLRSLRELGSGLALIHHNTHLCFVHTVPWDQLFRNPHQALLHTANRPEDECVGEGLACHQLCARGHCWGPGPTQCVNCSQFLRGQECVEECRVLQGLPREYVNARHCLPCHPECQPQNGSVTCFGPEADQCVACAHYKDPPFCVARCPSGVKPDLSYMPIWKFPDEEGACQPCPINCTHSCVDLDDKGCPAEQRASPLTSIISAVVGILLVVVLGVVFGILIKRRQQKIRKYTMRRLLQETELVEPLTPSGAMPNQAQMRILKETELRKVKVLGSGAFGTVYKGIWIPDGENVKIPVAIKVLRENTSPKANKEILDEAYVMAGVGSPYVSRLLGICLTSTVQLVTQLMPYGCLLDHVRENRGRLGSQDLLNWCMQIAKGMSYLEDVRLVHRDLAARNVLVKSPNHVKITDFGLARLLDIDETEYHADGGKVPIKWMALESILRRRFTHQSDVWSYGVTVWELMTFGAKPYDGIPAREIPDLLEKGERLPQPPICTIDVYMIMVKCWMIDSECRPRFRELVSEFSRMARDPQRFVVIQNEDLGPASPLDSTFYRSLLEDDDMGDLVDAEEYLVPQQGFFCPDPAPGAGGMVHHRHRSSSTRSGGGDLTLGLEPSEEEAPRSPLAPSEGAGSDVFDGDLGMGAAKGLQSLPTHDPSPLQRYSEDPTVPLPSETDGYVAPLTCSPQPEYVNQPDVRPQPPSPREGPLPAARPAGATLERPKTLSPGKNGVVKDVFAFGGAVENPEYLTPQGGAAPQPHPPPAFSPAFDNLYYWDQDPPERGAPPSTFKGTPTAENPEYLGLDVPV

Drug uptake (SK-BR-3 [1]) | Drug uptake [2] | Drug uptake (SK-BR-3 [3]) | inhibition [4] | inhibition [5] | inhibition [6] | inhibition [7] | inhibition [8] | inhibition [9] | inhibition [10] | Structure (SMILES)
Active | Active | tde | – | – | – | – | – | – | – | Cc1cc(C)n2c1C=C1C=CC(CCCCC(=O)N[C@@H](CCCNC(=N)N)C(=O)NC(CC(=O)N[C@@H](Cc3ccccc3)C(=O)O)c3cccc4ccccc34)=[N+]1[B-]2(F)F (stereo not given in full)
– | – | – | tde | tde | Active | Active | Active | Active | inactive | N=C(N)NCCC[C@H](N)C(=O)NC(CC(=O)N[C@@H](Cc1ccccc1)C(=O)O)c1cccc2ccccc12 (stereo not given in full)
